Assay results collected from several papers.
Lines come from different studies, so protocols differ. pEC50, pIC50: −log10 of the molar value. ≈ marks a conversion by molar mass, not a printed value.

O=C(Cn1ccnc1[N+](=O)[O-])NCc1ccccc1  pEC50 (Trypanosoma cruzi; parasite growth; MRC5; intracellular, amastigote): 5.80
CC1(F)CN(C(=O)Cn2c(=O)c(C(=O)NCc3ccc(Cl)cc3)cc3nc(N4CCN(CC(=O)O)C4=O)cnc32)C1  pEC50 (Human betaherpesvirus 5; viral replication, inhibitor; AD169): 5.90
CN(C)c1cc(NC(=O)Cc2cncnc2)c(O)c2c1C[C@H]1C[C@H]3[C@H](N(C)C)C(O)=C(C(N)=O)C(=O)[C@@]3(O)C(O)=C1C2=O  MIC (Mycobacterium tuberculosis; microbial growth, broth dilution; H37RV; 7 days, pH 7.4): 0.4 µg/mL (≈ 0.675 µM)
OC(Cn1cncn1)(Cn1cncn1)c1ccc(F)cc1F  pIC50 (Trypanosoma cruzi; parasite growth, resazurin; 24 h, trypomastigote): 4.63
CN(C)c1cc(NC(=O)Cc2ncccn2)c(O)c2c1C[C@H]1C[C@H]3[C@H](N(C)C)C(O)=C(C(N)=O)C(=O)[C@@]3(O)C(O)=C1C2=O  MIC (Mycobacterium tuberculosis; microbial growth, broth dilution; H37RV; 7 days, pH 7.4): 0.8 µg/mL (≈ 1.35 µM)
O=C(Cn1ccnc1[N+](=O)[O-])NCc1ccccc1  pIC50 (Trypanosoma cruzi; parasite growth, absorbance; MRC5; intracellular, amastigote): 5.30 to 5.70
CN1CCN(c2cnc3c(cc(C(=O)NCc4ccc(Cl)cc4)c(=O)n3CC(=O)N3CC(C)(F)C3)n2)C1=O  pEC50 (Human betaherpesvirus 5; viral replication, inhibitor; AD169): 6.89
Cc1ccc(Cn2cc(C(=O)NN)c(=O)c3cc(Oc4ccccc4)ccc32)cc1  pEC50 (Trypanosoma cruzi; parasite growth; MRC5; intracellular, amastigote): 4.36
